These results are taken from PubChem BioAssay.

Each structure is given as a SMILES string. Active and inactive are the calls of the source.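 The calls were made as follows, unless noted: active = visual image review flags a hit and inhibition of aggregation exceeds 20%; inconclusive = visual hit but inhibition at or below 20%; inactive = no hit on visual image review.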

Assay [1] can be described thus: inhibitors of TNFa-induced NFkB p65 translocation, primary screen, imaging, HUVEC, MLSMR starter and 10KST1 sets (AID 438;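 active = inhibition above 20% together with a positive visual image hit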;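 also: compound added about 3h40 before a 20 min TNFalpha stimulation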;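 as to inhibition: signal is the nuclear over cytoplasmic p65 intensity ratio per well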). The conditions noted are these: HUVEC TNFa-induced p65 nuclear translocation; cell count: measured here: nuclei count (cytotoxicity indicator), at 2.08 µM; inhibition: at 2 µM, stronger effect = higher value, 0% TNFa-plus-vehicle, 100% no-TNFa wells.
The nature of assay [2]: inhibitors of mutant huntingtin aggregation, primary screen, imaging, exon1htt(103Q)mCFP cells, high-content imaging (AID 483).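 Also: compound exposure lasted 3 days before fixation.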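 As to nuclei count: percent of the per-plate median nuclei count of sample wells.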 The conditions noted are these: exon1htt(103Q)mCFP cell line, aggregate imaging, at 2 µM; inhibition of aggregation: stronger effect = higher value; nuclei count: measured here: cell count, toxicity.
A short description of assay [3]: inhibitors of E-selectin induction by TNFa, primary screen, imaging, HUVEC, immunofluorescence, MLSMR starter and 10KST1 sets (AID 487;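 active = visually confirmed hit in the image check and inhibition above 20%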;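 as to inhibition: signal is fraction of cell area covered by stained E-selectin grains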;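 as to nuclei count: 100% = median nuclei count of all wells on the same plate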). The conditions noted are these: HUVEC TNFalpha-induced E-selectin immunofluorescence imaging, at 2 µM; inhibition: stronger effect = higher value; nuclei count: measured here: cell number, toxicity.
Assay [4] deals with Voltage-gated potassium channel subunit beta-2 (Rattus norvegicus) (UniProt P62483). In words: KvBeta enzyme negative modulators, primary screen, biochemical, NADPH fluorescence (AID 622;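 active = fluorescence slope higher than the sample average by over 3 SD, cut at about -0.22 in these data, passing the limit was not always enough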;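 also: slope of raw intensity against log time taken from 70 to 1610 s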). The conditions noted are these: recombinant KvBeta, 4-cyanobenzaldehyde reduction, at 10 µM, stronger effect = higher value.
For assay [5] the target is unchanged. In words: KvBeta positive modulators, primary screen, biochemical, NADPH fluorescence (AID 623;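 active = NADPH fluorescence slope more negative than the mean of all samples by about 3 SD, 99.7% confidence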;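 also: fluorescence intensity change per second fitted from 20 to 320 s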). The conditions noted are these: Recombinant KvBeta, NADPH fluorescence decrease slope, 10 min; at 10 µM; stronger effect = lower value.
In assay [6] the target is Muscarinic acetylcholine receptor M4 (Homo sapiens) (UniProt P08173). In words: compounds altering M4/GIRK thallium flux, either direction, primary screen, M4 allosteric agonist project, cell-based, HEK293 M4/GIRK, BTC-AM (AID 625;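 active = fluorescence slope after compound addition differing from the mean of all tested samples at 99.7% confidence, mostly higher but some lower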;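 also: thallium influx through GIRK channels coupled to M4 in HEK293 cells with BTC-AM dye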). The conditions noted are these: at 10 µM, actives lie on both sides. In a few lines:
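Material: M4/GIRK1/GIRK2 stable HEK293 cell line. Medium: pH 7.3 thallium assay buffer. Dosing: single compound concentration, 10 µM final. Schedule: 1 h dye loading, 2 min kinetic read. Measured by: kinetic fluorescence with BTC-AM dye. Read-out: post-addition slope, 15–24 s, of baseline-normalized fluorescence. Benchmarks: carbachol and DMSO controls.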

Assay [7] can be described thus: inhibitors of Sendai virus-induced IRF3 signaling, primary screen, TLR/RLR signaling modifier project, cell-based, Sendai virus stimulus, luciferase, 10K MLSCN set (AID 602276;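 active = inhibition at or above 50% at 10 µM; inactive = inhibition below 50%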;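 also: firefly luciferase from ISG56 promoter only with Renilla not read in this screen; 0% = Sendai virus plus DMSO and 100% = medium plus DMSO without virus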). The conditions noted are these: HEK293 RL24 IRF3 luciferase reporter, at 10 µM, stronger effect = higher value. Background: In a reporter assay the amount or activity of a reporter protein is the signal.

Assay [8] is described as follows: inhibitors of poly I:C-induced TLR3 signaling, primary screen, cell-based, poly I:C stimulus, luciferase, 10K MLSCN set (AID 602277;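 active = inhibition of the reporter signal at or above 50%; inactive = inhibition below 50%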). The conditions noted are these: HEK293-TLR3 RL24 IRF3 luciferase reporter, at 10 µM, stronger effect = higher value.

Broadly, the inhibition is the drop in the measured response relative to a control, in per cent.

Sequence of Muscarinic acetylcholine receptor M4 (Homo sapiens) (P08173 whole entry, looked up): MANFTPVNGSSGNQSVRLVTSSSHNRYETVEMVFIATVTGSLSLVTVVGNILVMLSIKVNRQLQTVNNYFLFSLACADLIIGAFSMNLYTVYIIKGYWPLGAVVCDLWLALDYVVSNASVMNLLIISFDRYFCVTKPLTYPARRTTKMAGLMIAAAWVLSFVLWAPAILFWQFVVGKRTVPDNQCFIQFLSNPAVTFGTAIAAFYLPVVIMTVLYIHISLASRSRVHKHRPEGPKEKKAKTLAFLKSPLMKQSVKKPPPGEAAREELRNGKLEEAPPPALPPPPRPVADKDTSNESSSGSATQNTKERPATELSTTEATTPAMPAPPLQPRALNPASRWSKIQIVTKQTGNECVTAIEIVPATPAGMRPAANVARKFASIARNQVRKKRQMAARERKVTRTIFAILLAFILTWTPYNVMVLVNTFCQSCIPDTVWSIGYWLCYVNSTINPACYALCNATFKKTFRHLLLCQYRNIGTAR
Sequence of Voltage-gated potassium channel subunit beta-2 (Rattus norvegicus) (P62483 whole entry, looked up): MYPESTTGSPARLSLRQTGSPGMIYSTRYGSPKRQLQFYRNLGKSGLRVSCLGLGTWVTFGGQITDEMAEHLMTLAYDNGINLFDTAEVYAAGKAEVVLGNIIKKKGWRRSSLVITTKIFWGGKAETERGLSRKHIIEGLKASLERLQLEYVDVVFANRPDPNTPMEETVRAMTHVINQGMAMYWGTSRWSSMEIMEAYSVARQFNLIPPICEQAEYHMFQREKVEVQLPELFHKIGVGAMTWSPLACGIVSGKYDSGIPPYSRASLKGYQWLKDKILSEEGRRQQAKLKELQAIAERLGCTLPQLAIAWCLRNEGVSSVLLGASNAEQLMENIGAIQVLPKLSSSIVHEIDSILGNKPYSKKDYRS

Regarding `COc1ccccc1C(=O)n1nc(-c2ccccc2)nc1N`, the cell count in assay [1] was determined as 354. The inhibition in assay [1] was -3.3% (inactive); in assay [3], -55.5% (inactive); in assay [7], 15.7% (inactive); in assay [8] it was 11.1% (inactive). Also, the inhibition of aggregation in assay [2] was 9.7% (inactive). The values for the nuclei count in assay [2] and in assay [3] were 101% and 119%, respectively. The fluorescence slope is -0.619 (inactive) in assay [4] and 0.00374 (inactive) in assay [6]. In assay [5], the NADPH fluorescence slope was -2.9e-05 (inactive).
Turning to `COc1ccc(Cl)cc1NC(=O)c1oc(C)nc1C`, the cell count in assay [1] was 555. In addition, the inhibition in assay [1] is -0.7% (inactive); in assay [3], -1% (inactive); in assay [7] it was 25.6% (inactive); in assay [8] it was 42.6% (inactive). Besides, the inhibition of aggregation in assay [2] is -0.3% (inactive). Also, the nuclei count in assay [2] worked out at 97.4%; in assay [3] it was 108%. The fluorescence slope in assay [4] was -0.35 (inactive); in assay [6] it was 0.00568 (inactive). In addition, the NADPH fluorescence slope in assay [5] is -4.4e-05 (inactive).
Regarding `CCc1cccc2c(=O)c(C(=O)NCCN3CCOCC3)c[nH]c12`, the cell count in assay [1] stood at 584. The inhibition in assay [1] is 8.2% (inactive); in assay [3] it was 27.3% (inactive); in assay [7] it was 1.65% (inactive); in assay [8], 18.5% (inactive). In addition, in assay [2], the inhibition of aggregation is -3.6% (inactive). The nuclei count stood at 110% in assay [2] and 91.2% in assay [3]. Moreover, the fluorescence slope is -0.558 (inactive) in assay [4] and 0.00469 (inactive) in assay [6]. Further, in assay [5], the NADPH fluorescence slope was -5.3e-05 (inactive).
With `O=C(CCN1CCN(c2ccc(F)cc2)CC1)Nc1ccccc1F`, the cell count in assay [1] came to 315. In addition, the inhibition was -2.1% (inactive) in assay [1], 19.6% (inactive) in assay [3], 16.9% (inactive) in assay [7] and 24.9% (inactive) in assay [8]. Further, the inhibition of aggregation in assay [2] is 34.9% (active). The nuclei count stood at 84.8% in assay [2] and 87.8% in assay [3]. In addition, the values for the fluorescence slope in assay [4] and in assay [6] were -0.446 (inactive) and 0.00622 (inactive), respectively. The NADPH fluorescence slope in assay [5] was 0.000136 (inactive).
On to `COCCN1C(=O)C(=O)/C(=C(/O)c2ccc(OC(C)C)cc2)C1c1cccnc1` (centres undefined), for which the cell count in assay [1] is 644. In addition, the inhibition in assay [1] is -4.7% (inactive); in assay [3] it was 19.8% (inactive); in assay [7], 17.3% (inactive); in assay [8] it was 19.8% (inactive). Further, the inhibition of aggregation in assay [2] was -7.9% (inactive). Further, the nuclei count in assay [2] was determined as 116%; in assay [3], 104%. For the same compound, the values for the fluorescence slope in assay [4] and in assay [6] were -0.422 (inactive) and 0.00536 (inactive), respectively. For the same compound, the NADPH fluorescence slope in assay [5] is -1.5e-05 (inactive).
With `CN(C)c1nc(N)nc(CSc2nnnn2-c2cccc3ccccc23)n1`, the cell count in assay [1] was 627. Moreover, the inhibition in assay [1] is -10.4% (inactive); in assay [3], -69.3% (inactive); in assay [7], 18.6% (inactive); in assay [8], 14.8% (inactive). The inhibition of aggregation in assay [2] is 27.3% (inactive). Besides, the nuclei count was determined as 71.9% in assay [2] and 103% in assay [3]. Further, the results for the fluorescence slope in assay [4] and in assay [6] were -0.463 (inactive) and 0.00537 (inactive), respectively. The NADPH fluorescence slope in assay [5] was -3.9e-05 (inactive).
Consider `O=C(Nc1cccc(C(F)(F)F)c1)c1cccnc1N1CCCC1`, for which the cell count in assay [1] is 360. Besides, the inhibition in assay [1] was 4.5% (inactive); in assay [3], -32.4% (inactive); in assay [7], 16.2% (inactive); in assay [8], 28.2% (inactive). Moreover, the inhibition of aggregation in assay [2] was -13% (inactive). The nuclei count came to 105% in assay [2] and 118% in assay [3]. Besides, the values for the fluorescence slope in assay [4] and in assay [6] were -0.531 (inactive) and 0.00477 (inactive), respectively. Also, the NADPH fluorescence slope in assay [5] was 2.1e-05 (inactive).
Take `CC1(C)Cc2noc(N)c2C(C)(C)N1OC(=O)c1cccs1`: in assay [1], the cell count amounted to 379. Besides, the inhibition in assay [1] was 0% (inactive); in assay [3] it was -80.4% (inactive); in assay [7], 4.03% (inactive); in assay [8], 12.6% (inactive). For the same compound, the inhibition of aggregation in assay [2] is 5.5% (inactive). The nuclei count in assay [2] worked out at 110%; in assay [3], 129%. Moreover, the fluorescence slope in assay [4] is -0.46 (inactive); in assay [6], 0.00603 (inactive). The NADPH fluorescence slope in assay [5] is 1.8e-05 (inactive).
In the case of `CC(C)(C)OC(=O)N1CCOCCOCCN(C(=O)OC(C)(C)C)CCOCCOCC1`, in assay [1], the cell count is 395. For the same compound, the inhibition in assay [1] was 0.8% (inactive); in assay [3], -90.1% (inactive); in assay [7], 4.46% (inactive); in assay [8], 6.47% (inactive). In assay [2], the inhibition of aggregation was 2.5% (inactive). Besides, the nuclei count was 92.3% in assay [2] and 119% in assay [3]. Moreover, the fluorescence slope in assay [4] was -0.579 (inactive); in assay [6], 0.00267 (inactive). In addition, in assay [5], the NADPH fluorescence slope was -6.4e-05 (inactive).
